According to ChEMBL document CHEMBL1155488, “Carbamate derivatives of betulinic acid and betulin with selective cytotoxic activity” (Bioorg Med Chem Lett, 2010):
pIC50: −log10 of the molar value. Activity calls are given as the source filed them. The rule behind the calls is not given here.

What was measured:
[1] = test system: HCT-116; test: Cytotoxicity against human HCT116 cells after 96 hrs by SRB assay; assay type: functional, cell-based; conditions: HCT-116, 96 h
[2] = test system: HCT-8; test: Cytotoxicity against human HCT8 cells after 96 hrs by SRB assay; assay type: functional, cell-based; conditions: HCT-8, 96 h
[3] = test system: MCF7; test: Cytotoxicity against human MCF7 cells after 96 hrs by SRB assay; assay type: functional, cell-based; conditions: MCF7, 96 h
[4] = test system: FaDu; test: Cytotoxicity against human FADU cells after 96 hrs by SRB assay; assay type: functional, cell-based
[5] = test system: SW-1736; test: Cytotoxicity against human SW1736 cells after 96 hrs by SRB assay; assay type: functional, cell-based; conditions: SW-1736, 96 h
[6] = test system: HT-29; test: Cytotoxicity against human HT-29 cells after 96 hrs by SRB assay; assay type: functional, cell-based; conditions: HT-29, 96 h
[7] = test system: DLD-1; test: Cytotoxicity against human DLD1 cells after 96 hrs by SRB assay; assay type: functional, cell-based; conditions: DLD-1, 96 h
[8] = test system: 8505C; test: Cytotoxicity against human 8505C cells after 96 hrs by SRB assay; assay type: functional, cell-based
[9] = Cytotoxicity against human A253 cells after 96 hrs by SRB assay; assay type: functional, cell-based; conditions: A253, 96 h
[10] = test system: A-431; test: Cytotoxicity against human A431 cells after 96 hrs by SRB assay; assay type: functional, cell-based; conditions: A-431, 96 h
[11] = Cytotoxicity against human 518A2 cells after 96 hrs by SRB assay; assay type: functional, cell-based; conditions: 518A2, 96 h
[12] = test system: A2780; test: Cytotoxicity against human A2780 cells after 96 hrs by SRB assay; assay type: functional, cell-based; conditions: A2780, 96 h
[13] = test system: A549; test: Cytotoxicity against human A549 cells after 96 hrs by SRB assay; assay type: functional, cell-based; conditions: A549, 96 h
[14] = Cytotoxicity against human Liposarcoma cells after 96 hrs by SRB assay; assay type: functional, cell-based
[15] = test system: SW480; test: Cytotoxicity against human SW480 cells after 96 hrs by SRB assay; assay type: functional, cell-based; conditions: SW480, 96 h
[16] = Selectivity index, ratio of IC50 for human fibroblast to IC50 for human 518A2 cells
Outline: (§1)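 The selectivity index was calculated as the IC50 on human fibroblasts divided by the IC50 on the corresponding tumor cell line.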

[17] = Cytotoxicity against human fibroblast at 100 uM after 96 hrs by SRB assay; assay type: cell-based
[18] = test system: SW480; test: Selectivity index, ratio of IC50 for human fibroblast to IC50 for human SW480 cells; outline: as §1
[19] = test system: 8505C; test: Selectivity index, ratio of IC50 for human fibroblast to IC50 for human 8505C cells; outline: as §1
[20] = test system: A549; test: Selectivity index, ratio of IC50 for human fibroblast to IC50 for human A549 cells; outline: as §1
[21] = test system: A549; test: Induction of apoptosis in human A549 cells assessed as DNA fragmentation at equitoxic IC90 after 24 hrs by agarose gel electrophoresis
[22] = Selectivity index, ratio of IC50 for human fibroblast to IC50 for human Liposarcoma cells; outline: as §1
[23] = test system: DLD-1; test: Selectivity index, ratio of IC50 for human fibroblast to IC50 for human DLD1 cells; outline: as §1
[24] = test system: HCT-8; test: Selectivity index, ratio of IC50 for human fibroblast to IC50 for human HCT8 cells; outline: as §1
[25] = test system: HCT-116; test: Selectivity index, ratio of IC50 for human fibroblast to IC50 for human HCT116 cells; outline: as §1
[26] = Selectivity index, ratio of IC50 for human fibroblast to IC50 for human A253 cells; outline: as §1
[27] = test system: MCF7; test: Selectivity index, ratio of IC50 for human fibroblast to IC50 for human MCF7 cells; outline: as §1
[28] = test system: FaDu; test: Selectivity index, ratio of IC50 for human fibroblast to IC50 for human FADU cells; outline: as §1
[29] = Cytotoxicity against human fibroblast after 96 hrs by SRB assay; assay type: cell-based
[30] = test system: A-431; test: Selectivity index, ratio of IC50 for human fibroblast to IC50 for human A431 cells; outline: as §1
[31] = test system: A2780; test: Selectivity index, ratio of IC50 for human fibroblast to IC50 for human A2780 cells; outline: as §1
[32] = Selectivity index, ratio of IC50 for human fibroblast to IC50 for human SW1736 cells; outline: as §1
[33] = test system: HT-29; test: Selectivity index, ratio of IC50 for human fibroblast to IC50 for human HT-29 cells; outline: as §1
[34] = test system: A549; test: Induction of apoptosis in human A549 cells assessed as caspase3/7 activation at equitoxic IC90 after 6 hrs; assay type: functional, cell-based
[35] = test system: A549; test: Induction of apoptosis in human A549 cells assessed as caspase3/7 activation at equitoxic IC90 after 2 hrs; assay type: functional, cell-based

SMILES	pIC50 [1]	pIC50 [2]	pIC50 [3]	pIC50 [4]	pIC50 [5]	pIC50 [6]	pIC50 [7]	pIC50 [8]	pIC50 [9]	pIC50 [10]	pIC50 [11]	pIC50 [12]	pIC50 [13]	pIC50 [14]	pIC50 [15]	further results
C=C(C)[C@@H]1CC[C@]2(C(=O)OC)CC[C@]3(C)[C@H](CC[C@@H]4[C@@]5(C)CC[C@H](OC(=O)NCC)C(C)(C)[C@@H]5CC[C@]43C)[C@@H]12	4.87	4.82	5.15	5.26	5.63	5.14	4.72	5.14	4.78	4.83	4.78	5.08	5.63	5.16	5.18	
C=C(C)[C@@H]1CC[C@]2(C(=O)OC)CC[C@]3(C)[C@H](CC[C@@H]4[C@@]5(C)CC[C@H](OC(=O)Nc6ccccc6)C(C)(C)[C@@H]5CC[C@]43C)[C@@H]12	< 4.00	< 4.00	< 4.00	< 4.00	< 4.00	4.16	< 4.00	< 4.00	< 4.00	4.04	< 4.00	4.16	< 4.00	< 4.00	< 4.00	
C=C(C)[C@@H]1CC[C@]2(COC(=O)NCC)CC[C@]3(C)[C@H](CC[C@@H]4[C@@]5(C)CC[C@H](OC(=O)NCC)C(C)(C)[C@@H]5CC[C@]43C)[C@@H]12 [BIS(ETHYLCARBAMATE)BETULIN]	5.42	5.41	4.75	5.10	5.44	5.21	5.08	5.03	5.01	5.22	5.09	5.36	5.54	4.92	5.56	Ratio IC50 [16]: >12.22; Activity [17]: Non-toxic; Ratio IC50 [18]: >36.1; Ratio IC50 [19]: >10.65; Ratio IC50 [20]: >34.36; Activity [21]: Active; Ratio IC50 [22]: >8.31; Ratio IC50 [23]: >12.02; Ratio IC50 [24]: >25.58; Ratio IC50 [25]: >26.04; Ratio IC50 [26]: >10.3; Ratio IC50 [27]: >5.65; Ratio IC50 [28]: >12.69; pIC50 [29]: < 4.00; Ratio IC50 [30]: >16.45; Ratio IC50 [31]: >22.88; Ratio IC50 [32]: >26.32; Ratio IC50 [33]: >16.13
C=C(C)[C@@H]1CC[C@]2(COC(C)=O)CC[C@]3(C)[C@H](CC[C@@H]4[C@@]5(C)CC[C@H](OC(=O)Nc6ccccc6)C(C)(C)[C@@H]5CC[C@]43C)[C@@H]12	< 4.00	< 4.00	< 4.00	< 4.00	< 4.00	4.12	< 4.00	< 4.00	< 4.00	< 4.00	< 4.00	4.07	< 4.00	< 4.00	< 4.00	
C=C(C)[C@@H]1CC[C@]2(C(=O)O)CC[C@]3(C)[C@H](CC[C@@H]4[C@@]5(C)CC[C@H](OC(=O)Nc6ccccc6)C(C)(C)[C@@H]5CC[C@]43C)[C@@H]12	4.67	4.60	4.32	4.62	4.73	4.50	4.58	4.40	4.46	4.57	4.29	4.61	4.65	4.29	4.39	
C=C(C)[C@@H]1CC[C@]2(COC(=O)Nc3ccccc3)CC[C@]3(C)[C@H](CC[C@@H]4[C@@]5(C)CC[C@H](OC(=O)Nc6ccccc6)C(C)(C)[C@@H]5CC[C@]43C)[C@@H]12 [BIS(PHENYLCARBAMATE)BETULIN]	< 4.00	< 4.00	< 4.00	< 4.00	< 4.00	4.16	< 4.00	< 4.00	< 4.00	< 4.00	< 4.00	4.09	< 4.00	< 4.00	< 4.00	
C=C(C)[C@@H]1CC[C@]2(C(=O)O)CC[C@]3(C)[C@H](CC[C@@H]4[C@@]5(C)CC[C@H](O)C(C)(C)[C@@H]5CC[C@]43C)[C@@H]12 [BETULINIC ACID]	4.97	4.88	4.91	4.99	4.88	4.86	4.93	5.14	5.04	4.90	5.09	4.96	4.95	4.92	5.19	Ratio IC50 [16]: 2.56; Ratio IC50 [18]: 3.21; Ratio IC50 [19]: 2.87; Ratio IC50 [20]: 1.87; Ratio IC50 [22]: 1.72; Ratio IC50 [23]: 1.75; Ratio IC50 [24]: 1.59; Ratio IC50 [25]: 1.93; Ratio IC50 [26]: 2.27; Ratio IC50 [27]: 1.7; Ratio IC50 [28]: 2.04; pIC50 [29]: 4.68; Ratio IC50 [30]: 1.65; Ratio IC50 [31]: 1.88; Ratio IC50 [32]: 1.59; Ratio IC50 [33]: 1.49
C=C(C)[C@@H]1CC[C@]2(C(=O)OC)CC[C@]3(C)[C@H](CC[C@@H]4[C@@]5(C)CC[C@H](O)C(C)(C)[C@@H]5CC[C@]43C)[C@@H]12 [METHYL BETULINATE]	4.69	4.76	4.61	4.69	4.49	4.51	4.34	4.63	4.73	4.57	4.54	4.53	4.69	4.63	4.75	
C=C(C)[C@@H]1CC[C@]2(COC(C)=O)CC[C@]3(C)[C@H](CC[C@@H]4[C@@]5(C)CC[C@H](O)C(C)(C)[C@@H]5CC[C@]43C)[C@@H]12	4.97	4.75	4.94	4.86	4.92	4.96	4.88	4.83	4.89	4.91	4.80	4.93	4.84	4.81	4.86	
C=C(C)[C@@H]1CC[C@]2(C(=O)O)CC[C@]3(C)[C@H](CC[C@@H]4[C@@]5(C)CC[C@H](OC(=O)NCC)C(C)(C)[C@@H]5CC[C@]43C)[C@@H]12	4.82	4.78	4.76	4.86	5.28	4.78	4.77	4.76	4.76	4.82	4.75	5.13	5.26	4.75	4.78	Activity [34]: Active
C=C(C)[C@@H]1CC[C@]2(COC(C)=O)CC[C@]3(C)[C@H](CC[C@@H]4[C@@]5(C)CC[C@H](OC(=O)NCC)C(C)(C)[C@@H]5CC[C@]43C)[C@@H]12	5.37	5.40	5.22	5.34	5.50	5.29	5.16	5.30	5.31	5.30	5.29	5.37	5.77	5.27	5.75	Ratio IC50 [16]: 4.76; Ratio IC50 [18]: 13.76; Ratio IC50 [19]: 4.82; Activity [35]: Active; Ratio IC50 [20]: 14.41; Activity [21]: Active; Ratio IC50 [22]: 4.55; Ratio IC50 [23]: 3.52; Ratio IC50 [24]: 6.2; Ratio IC50 [25]: 5.67; Ratio IC50 [26]: 4.99; Ratio IC50 [27]: 4.07; Ratio IC50 [28]: 5.39; pIC50 [29]: 4.61; Ratio IC50 [30]: 4.87; Activity [34]: Active; Ratio IC50 [31]: 5.69; Ratio IC50 [32]: 7.73; Ratio IC50 [33]: 4.8
